From paper PMC9328817 (Journal of Food and Drug Analysis, 2016)
Where a SMILES comes first, the peptide text is derived from it.

Key:
HepG2 cells = experiment: MTT viability assay; format: cell-based; conditions: for Inhibitory effect on the growth of HepG2 cancer cells (in words): 0-1 mg/mL; for Growth inhibition of HepG2 cells: highest concentration tested 1 mg/mL, 24, 48 and 72 hours
Method in brief: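 HepG2 cells were grown in DMEM with 10% FBS, L-glutamine and 1% penicillin/streptomycin at 37°C, humidified, 5% CO2, and treated in log phase at 80% confluence. After seeding and 24 h incubation, cells received peptides at 0–1 mg/mL for 24, 48 or 72 h. MTT was added (4 h, dark, 37°C), DMSO was added, and A570 was read against untreated cells.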

cancer cell growth = conditions: cited from earlier work

Molecule | Inhibitory effect on the growth of HepG2 cancer cells (in words) (HepG2 cells) | Growth inhibition of HepG2 cells (HepG2 cells) | Reduction of cancer cell growth (cancer cell growth)
CC(C)C[C@H](NC(=O)CNC(=O)[C@@H](N)CCCNC(=N)N)C(=O)N[C@@H](Cc1c[nH]cn1)C(=O)N1CCC[C@H]1C(=O)N[C@H](C(=O)N1CCC[C@H]1C(=O)N[C@@H](CCC(N)=O)C(=O)O)C(C)C [RQ-8] (H-RGLHPVPQ-OH) | no significant inhibitory effects | about 20% | 
CC(C)C[C@H](NC(=O)[C@H](CCCNC(=N)N)NC(=O)[C@H](Cc1c[nH]cn1)NC(=O)[C@H](CC(C)C)NC(=O)[C@H](CCC(=O)O)NC(=O)[C@H](CCC(=O)O)NC(=O)[C@H](CC(C)C)NC(=O)[C@@H](N)Cc1ccc(O)cc1)C(=O)N[C@@H](CC(N)=O)C(=O)N[C@@H](C)C(=O)NCC(=O)N[C@@H](Cc1ccc(O)cc1)C(=O)O [YY-11] (H-YLEELHRLNAGY-OH) | no significant inhibitory effects | about 20% | 
CC(C)C[C@H](NC(=O)[C@H](CCC(N)=O)NC(=O)[C@H](CC(=O)O)NC(=O)[C@H](CCC(N)=O)NC(=O)[C@H](CCC(N)=O)NC(=O)[C@H](CCC(=O)O)NC(=O)[C@H](CC(=O)O)NC(=O)[C@H](CCC(=O)O)NC(=O)[C@@H](NC(=O)[C@H](CCC(N)=O)NC(=O)[C@H](CCC(N)=O)NC(=O)[C@H](CCC(N)=O)NC(=O)[C@H](CCC(=O)O)NC(=O)[C@H](CCC(=O)O)NC(=O)[C@@H](N)CC(C)C)[C@@H](C)O)C(=O)O [LL-15] (H-LEEQQQTEDEQQDQL-OH) | no significant inhibitory effects | about 20% | 
lactoferrin: iron-binding multifunctional protein in camel milk (protein, UniProt Q9TUM0 20-708, looked up) Lactotransferrin: ASKKSVRWCTTSPAESSKCAQWQRRMKKVRGPSVTCVKKTSRFECIQAISTEKADAVTLDGGLVYDAGLDPYKLRPIAAEVYGTENNPQTHYYAVAIAKKGTNFQLNQLQGLKSCHTGLGRSAGWNIPMGLLRPFLDWTGPPEPLQKAVAKFFSASCVPCVDGKEYPNLCQLCAGTGENKCACSSQEPYFGYSGAFKCLQDGAGDVAFVKDSTVFESLPAKADRDQYELLCPNNTRKPVDAFQECHLARVPSHAVVARSVNGKEDLIWKLLVKAQEKFGRGKPSGFQLFGSPAGQKDLLFKDSALGLLRISSKIDSGLYLGSNYITAIRGLRETAAEVELRRAQVVWCAVGSDEQLKCQEWSRQSNQSVVCATASTTEDCIALVLKGEADALSLDGGYIYIAGKCGLVPVLAESQQSPESSGLDCVHRPVKGYLAVAVVRKANDKITWNSLRGKKSCHTAVDRTAGWNIPMGLLSKNTDSCRFDEFLSQSCAPGSDPRSKLCALCAGNEEGQNKCVPNSSERYYGYTGAFRCLAENVGDVAFVKDVTVLDNTDGKNTEQWAKDLKLGDFELLCLNGTRKPVTEAESCHLAVAPNHAVVSRIDKVAHLEQVLLRQQAHFGRNGRDCPGKFCLFQSKTKNLLFNDNTECLAKLQGKTTYEEYLGPQYVTAIAKLRRCSTSPLLEACAFLMR |  |  | 56%
